Consider 6 compounds from ChEMBL document CHEMBL4665894, “Driving Potency with Rotationally Stable Atropisomers: Discovery of Pyridopyrimidinedione-Carbazole Inhibitors of BTK” (ACS Med Chem Lett, 2020).

pIC50: −log10 of the molar value. Several values for one entry are separate records, joined by “and”; a condition that tells them apart may be missing. Identical values can stand only once.

Data set [1] has as its target T1, Tyrosine-protein kinase BTK (Homo sapiens, UniProt Q06187). The experiment in a line: Inhibition of recombinant full-length His-tagged human BTK expressed in baculovirus expression system using fluoresceinated peptide as substrate incubated for 60 mins by fluorescence assay.
For the next data set, the species on record is Homo sapiens. The experiment in a line: Selectivity ratio of IC50 for JAK2 (unknown origin) to IC50 for recombinant full-length His-tagged human BTK expressed in baculovirus expression system.
Data set [2] concerns the target T1, Tyrosine-protein kinase BTK. Nature of the data set: Inhibition of BTK in human Ramos B cells assessed as reduction in goat anti human IgM-stimulated calcium flux preincubated for 1 hr followed by goat anti human IgM addition and measured for 180 secs by FLIPR assay. The data set is classed as cell-based.
For data set [3] the target is unchanged. The experiment in a line: Inhibition of BTK in human whole blood assessed as reduction in goat anti human IgM/human IL4-stimulated CD69 cell surface expression on peripheral B cells incubated for 18 hrs by FACS analysis. The data set is classed as tissue-based.
Data set [4] can be described thus: Cmax in mouse at 10 mg/kg, PO. The class given is ADME, organism-based. The arrangement: route oral, dose 10 mg/kg. The following applies: in vivo.
The nature of data set [5]: AUC in mouse at 10 mg/kg, PO. The data set is classed as ADME, organism-based. Also on record: dose 10 mg/kg. Conditions: in vivo.
Data set [6] is described as follows: Glutathione reactivity in human liver microsomes assessed as GSH-adduct formation at 10 uM incubated for 60 mins. The data set is classed as ADME. Conditions: 1 h.
The test system of a further data set is B cell. The experiment in a line: Antiproliferative activity against anti-IgM/IgG-induced human peripheral B cells. The class given is functional, cell-based. The method, boiled down:
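B cell receptor stimulation of human peripheral B cells with anti-IgM/IgG (proliferation read-out), of human whole blood with anti-IgM (CD69 surface expression), and of mouse whole blood with anti-IgM/IgG (CD69 surface expression). IC50 reported as the mean of at least three determinations; for line 9 a single determination is also reported.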

A short description of data set [7]: Stability of the compound in human whole blood assessed drug degradation at 0.5 uM incubated for 10 mins. The data set is classed as ADME, tissue-based. The following applies: read-out: Drug degradation. A digest of the protocol:
(§1)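 Test compound spiked into human whole blood at 0.5 µM and incubated; remaining parent tracked over time, with samples at 10 min and at 2 h.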

A short description of data set [8]: Stability of the compound in human whole blood assessed drug degradation at 0.5 uM incubated for 2 hrs. The data set is classed as ADME, tissue-based. The following applies: read-out: Drug degradation. The method, boiled down:
as §1

T1 sequence (Q06187 whole entry): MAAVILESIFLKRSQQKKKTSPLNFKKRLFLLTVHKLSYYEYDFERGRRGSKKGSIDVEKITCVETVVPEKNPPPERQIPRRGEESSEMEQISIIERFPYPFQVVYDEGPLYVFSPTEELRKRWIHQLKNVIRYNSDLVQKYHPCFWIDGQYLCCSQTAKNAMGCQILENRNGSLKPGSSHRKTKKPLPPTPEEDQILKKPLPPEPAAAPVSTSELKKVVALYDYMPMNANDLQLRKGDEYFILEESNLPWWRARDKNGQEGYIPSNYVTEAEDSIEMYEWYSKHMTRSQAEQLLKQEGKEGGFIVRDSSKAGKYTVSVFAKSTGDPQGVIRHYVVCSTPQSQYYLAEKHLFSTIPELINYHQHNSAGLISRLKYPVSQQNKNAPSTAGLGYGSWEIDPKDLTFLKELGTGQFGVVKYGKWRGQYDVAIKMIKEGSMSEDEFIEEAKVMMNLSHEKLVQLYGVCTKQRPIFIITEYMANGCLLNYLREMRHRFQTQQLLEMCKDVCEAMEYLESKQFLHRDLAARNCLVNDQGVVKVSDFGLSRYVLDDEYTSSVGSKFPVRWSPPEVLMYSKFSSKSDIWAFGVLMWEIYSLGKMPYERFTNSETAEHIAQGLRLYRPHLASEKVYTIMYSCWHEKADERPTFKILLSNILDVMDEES

Turning to `Cc1c(-c2ccc(C(N)=O)c3[nH]c4cc(C(C)(C)O)ccc4c23)cccc1-n1c(=O)cc2c(F)cccn2c1=O`, the negative logarithm of the IC50 (pIC50) in data set [1] was 9.07; in data set [2] it was 7.72 and 7.74 and 7.85; in data set [3], 7.12 and 7.04 and 7.10. Also, the Ratio IC50 in the data set listed under Homo sapiens was 1100 and 500 and 870. Also, the highest level in data set [4] (Cmax) was 5200 nM. The same compound came in with an AUC in data set [5] of 28 µM·h.
Regarding `Cc1c(-c2ccc(C(N)=O)c3[nH]c4cc(C(C)(C)O)ccc4c23)cccc1-n1c(=O)cc2c(Cl)cccn2c1=O`, the Ratio IC50 in the data set listed under Homo sapiens is 1400 and 1100 and 2500. Besides, the pIC50 in data set [2] is 7.92 and 7.74 and 7.89; in data set [3] it was 6.92 and 7.11 and 7.16. Further, the Cmax in [4] was 3500 nM. Moreover, in data set [5], the AUC was determined as 23 µM·h. Further, the Stabilty result in data set [6] is recorded as “Stable”.
Regarding `Cc1c(-c2ccc(C(N)=O)c3[nH]c4cc(C(C)(C)O)ccc4c23)cccc1-n1cnc2ccccc2c1=O`, the AUC in data set [5] was found to be 80 µM·h. In the data set on B cell, this compound had a pIC50 of 8.10.
Consider `COc1ccn2c(=O)n(-c3cccc(-c4ccc(C(N)=O)c5[nH]c6cc(C(C)(C)O)ccc6c45)c3C)c(=O)cc2c1`, for which the Ratio IC50 in the data set filed under Homo sapiens was 1600. Also, the pIC50 in [2] is 7.72; in data set [3], 6.85. In addition, in [4], the Cmax is 1300 nM. For the same compound, the AUC in data set [5] amounted to 3.9 µM·h.
In the same order, the values of `COc1cccn2c(=O)n(-c3cccc(-c4ccc(C(N)=O)c5[nH]c6cc(C(C)(C)O)ccc6c45)c3C)c(=O)cc12` are 1900, 7.72, 6.85, 1300 nM and 4 µM·h.
For `Cc1c(-c2ccc(C(N)=O)c3[nH]c4cc(C(C)(C)O)ccc4c23)cccc1-n1c(=O)cc2cc(Cl)ccn2c1=O`, the pIC50 in data set [1] is 9.31; in data set [2], 8.51; in [3], 5.52. Further, the Ratio IC50 in the data set filed under Homo sapiens came to 1500. Moreover, in data set [7], the metabolised at 10 min, 0.5 µM was above 85%. For the same compound, in data set [8], the metabolised at 2 h, 0.5 µM is 100%. The Stabilty result in data set [6] is recorded as “Unstable”.
